Data on 4 compounds can be found in article PMC9279635 (Acta Pharmaceutica Sinica. B, 2021).

Bounds are passed on as bounds.

The test system of assay [1] is bleomycin-induced pulmonary fibrosis. The experiment in a line: BLM induced mouse lung fibrosis. Type of assay: in vivo, mice (C57BL/6). The essentials: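 Bleomycin (1.7 U/kg) or saline is given intratracheally to mice. After 7 days, test compound is dosed once daily for 21 days (n = 6–9/group). Body weight is tracked over the period. On day 21, lung sections are stained with H&E, F4/80, Masson and COL-1, and H&E and Masson sections are scored. Data are mean ± SEM, analysed by one-way ANOVA with Fisher's LSD.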

For a further assay, the target named is T1, DDR2 (Homo sapiens, UniProt Q16832).
T1 sequence (Q16832 22-855): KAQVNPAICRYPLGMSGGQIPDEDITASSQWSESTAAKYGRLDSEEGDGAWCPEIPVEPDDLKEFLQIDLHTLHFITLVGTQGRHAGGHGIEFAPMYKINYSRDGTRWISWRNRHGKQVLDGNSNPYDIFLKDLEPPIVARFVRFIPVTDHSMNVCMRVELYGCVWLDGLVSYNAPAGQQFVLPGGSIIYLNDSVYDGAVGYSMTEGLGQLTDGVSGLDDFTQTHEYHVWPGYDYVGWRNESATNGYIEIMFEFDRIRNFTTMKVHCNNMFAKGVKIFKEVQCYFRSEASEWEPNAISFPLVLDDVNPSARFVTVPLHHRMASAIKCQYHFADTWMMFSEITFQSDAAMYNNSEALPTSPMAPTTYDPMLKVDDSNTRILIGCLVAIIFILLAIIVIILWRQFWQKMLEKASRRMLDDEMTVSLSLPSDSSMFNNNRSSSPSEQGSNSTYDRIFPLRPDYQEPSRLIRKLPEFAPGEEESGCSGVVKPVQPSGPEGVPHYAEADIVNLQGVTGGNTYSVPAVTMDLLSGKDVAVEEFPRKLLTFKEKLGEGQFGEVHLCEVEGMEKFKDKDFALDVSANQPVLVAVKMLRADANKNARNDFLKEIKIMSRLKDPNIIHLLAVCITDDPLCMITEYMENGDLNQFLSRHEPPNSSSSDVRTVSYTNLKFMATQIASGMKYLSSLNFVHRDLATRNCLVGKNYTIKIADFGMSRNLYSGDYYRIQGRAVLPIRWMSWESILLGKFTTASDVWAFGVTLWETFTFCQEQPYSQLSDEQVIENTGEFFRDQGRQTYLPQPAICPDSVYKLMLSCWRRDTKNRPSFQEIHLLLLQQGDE
The experiment in a line: ELISA kinase assay, DDR2. Type of assay: biochemical. To be noted: DDR2 IC50, two separate experiments.

A further assay deals with DDR1 (Homo sapiens, UniProt Q08345). Briefly: ELISA kinase assay, DDR1. The format is biochemical.
Chain of DDR1 (Q08345 19-913): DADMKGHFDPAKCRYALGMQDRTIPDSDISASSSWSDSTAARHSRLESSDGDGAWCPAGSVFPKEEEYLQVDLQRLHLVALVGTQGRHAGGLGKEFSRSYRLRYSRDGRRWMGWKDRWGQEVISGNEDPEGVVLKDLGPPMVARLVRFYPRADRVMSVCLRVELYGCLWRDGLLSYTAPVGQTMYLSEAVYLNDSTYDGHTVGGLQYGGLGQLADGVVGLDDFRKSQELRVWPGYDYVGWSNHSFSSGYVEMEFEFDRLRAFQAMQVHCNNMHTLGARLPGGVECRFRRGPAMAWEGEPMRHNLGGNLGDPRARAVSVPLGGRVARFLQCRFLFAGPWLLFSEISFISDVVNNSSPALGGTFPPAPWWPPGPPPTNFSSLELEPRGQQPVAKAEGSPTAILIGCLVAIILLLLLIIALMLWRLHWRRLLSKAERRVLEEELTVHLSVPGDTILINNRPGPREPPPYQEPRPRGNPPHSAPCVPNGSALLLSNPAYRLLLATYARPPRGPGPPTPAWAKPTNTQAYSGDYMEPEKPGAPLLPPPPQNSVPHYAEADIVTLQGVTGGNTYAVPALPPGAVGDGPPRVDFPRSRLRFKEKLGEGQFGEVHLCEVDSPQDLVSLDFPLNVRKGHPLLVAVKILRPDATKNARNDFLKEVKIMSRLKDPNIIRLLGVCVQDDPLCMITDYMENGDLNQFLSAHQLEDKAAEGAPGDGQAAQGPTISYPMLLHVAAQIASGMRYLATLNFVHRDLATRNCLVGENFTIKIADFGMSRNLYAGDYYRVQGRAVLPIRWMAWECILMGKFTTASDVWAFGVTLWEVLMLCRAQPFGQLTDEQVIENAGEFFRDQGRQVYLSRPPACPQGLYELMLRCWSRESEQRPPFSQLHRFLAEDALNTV
Assay [2] relates to DDR2 phosphorylation in MRC-5. Briefly: DDR2 phosphorylation in TGF-β stimulated MRC-5. The format is cell-based. The following applies: 1 μmol/L, MRC-5, 24 h TGF-β stimulation. The essentials: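 Confluent MRC-5 fibroblasts are stimulated with TGF-β (5 ng/mL) and treated with a range of test compound concentrations for 24 h. Western blots are probed for phospho-DDR2, fibronectin, α-SMA, with GAPDH as loading control.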

For a further assay, the target named is RET (Homo sapiens, UniProt P07949). Briefly: ELISA kinase assay, RET. Type of assay: biochemical.
Chain of RET (P07949 29-1114): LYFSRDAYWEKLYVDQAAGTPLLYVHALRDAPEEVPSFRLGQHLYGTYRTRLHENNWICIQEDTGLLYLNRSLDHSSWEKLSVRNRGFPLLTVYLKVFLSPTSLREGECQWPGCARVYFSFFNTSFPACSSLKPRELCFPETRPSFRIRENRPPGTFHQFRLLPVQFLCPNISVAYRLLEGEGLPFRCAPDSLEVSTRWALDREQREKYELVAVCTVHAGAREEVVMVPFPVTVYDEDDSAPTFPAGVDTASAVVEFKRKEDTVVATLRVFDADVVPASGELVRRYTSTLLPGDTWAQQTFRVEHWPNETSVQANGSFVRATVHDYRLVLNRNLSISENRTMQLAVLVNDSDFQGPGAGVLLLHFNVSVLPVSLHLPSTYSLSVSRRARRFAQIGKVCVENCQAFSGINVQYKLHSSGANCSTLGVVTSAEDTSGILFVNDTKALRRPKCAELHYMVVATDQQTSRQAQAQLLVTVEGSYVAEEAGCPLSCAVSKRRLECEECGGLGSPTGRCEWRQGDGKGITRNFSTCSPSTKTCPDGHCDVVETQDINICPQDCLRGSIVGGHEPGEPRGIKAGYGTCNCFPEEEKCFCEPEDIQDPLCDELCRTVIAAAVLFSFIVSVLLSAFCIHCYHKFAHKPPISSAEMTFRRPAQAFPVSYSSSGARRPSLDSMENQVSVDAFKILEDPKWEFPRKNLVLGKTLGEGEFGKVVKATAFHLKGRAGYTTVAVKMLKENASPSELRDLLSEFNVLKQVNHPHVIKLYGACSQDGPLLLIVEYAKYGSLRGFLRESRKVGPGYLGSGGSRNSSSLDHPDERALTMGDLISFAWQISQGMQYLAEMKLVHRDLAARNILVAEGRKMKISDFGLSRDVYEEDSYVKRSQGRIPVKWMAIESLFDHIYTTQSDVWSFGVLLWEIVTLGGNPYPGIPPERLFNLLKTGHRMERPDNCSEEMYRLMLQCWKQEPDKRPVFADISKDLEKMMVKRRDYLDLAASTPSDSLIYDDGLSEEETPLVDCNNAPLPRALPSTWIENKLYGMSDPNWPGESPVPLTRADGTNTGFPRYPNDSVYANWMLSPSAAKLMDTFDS
The next assay has as its target T2, Flt-3 (Homo sapiens, UniProt P36888).
T2 sequence (P36888 27-993): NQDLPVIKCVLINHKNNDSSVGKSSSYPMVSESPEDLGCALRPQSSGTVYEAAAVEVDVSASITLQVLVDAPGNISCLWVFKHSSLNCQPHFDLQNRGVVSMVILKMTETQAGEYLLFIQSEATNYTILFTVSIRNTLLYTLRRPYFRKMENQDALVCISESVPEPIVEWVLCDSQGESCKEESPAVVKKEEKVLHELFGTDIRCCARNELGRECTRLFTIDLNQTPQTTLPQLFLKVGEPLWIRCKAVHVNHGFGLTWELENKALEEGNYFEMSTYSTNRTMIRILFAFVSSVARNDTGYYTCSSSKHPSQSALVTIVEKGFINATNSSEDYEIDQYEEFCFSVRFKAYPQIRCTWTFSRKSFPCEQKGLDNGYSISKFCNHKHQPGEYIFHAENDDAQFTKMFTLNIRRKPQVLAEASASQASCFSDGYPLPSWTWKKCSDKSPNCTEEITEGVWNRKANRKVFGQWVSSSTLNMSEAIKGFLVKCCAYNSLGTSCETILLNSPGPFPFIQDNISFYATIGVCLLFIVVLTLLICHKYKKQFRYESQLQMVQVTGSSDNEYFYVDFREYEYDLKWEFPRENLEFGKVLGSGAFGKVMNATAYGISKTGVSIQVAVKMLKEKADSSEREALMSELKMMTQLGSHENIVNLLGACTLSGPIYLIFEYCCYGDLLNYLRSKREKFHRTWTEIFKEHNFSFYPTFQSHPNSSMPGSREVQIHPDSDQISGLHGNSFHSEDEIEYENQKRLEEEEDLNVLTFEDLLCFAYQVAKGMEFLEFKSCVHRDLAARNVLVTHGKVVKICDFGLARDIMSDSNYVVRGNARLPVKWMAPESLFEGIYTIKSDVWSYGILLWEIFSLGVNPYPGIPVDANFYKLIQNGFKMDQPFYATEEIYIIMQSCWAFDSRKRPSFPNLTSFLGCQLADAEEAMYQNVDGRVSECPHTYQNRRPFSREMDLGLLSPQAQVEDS
The experiment in a line: ELISA kinase assay, Flt-3. The following applies: read-out: Flt-3 inhibition@100 nmol/L. Type of assay: biochemical.

For a further assay, the target named is KDR (Homo sapiens, UniProt P35968). Briefly: ELISA kinase assay, KDR. To be noted: for KDR inhibition ratio: 10 nmol/L. The format is biochemical.
Chain of KDR (P35968 20-1356): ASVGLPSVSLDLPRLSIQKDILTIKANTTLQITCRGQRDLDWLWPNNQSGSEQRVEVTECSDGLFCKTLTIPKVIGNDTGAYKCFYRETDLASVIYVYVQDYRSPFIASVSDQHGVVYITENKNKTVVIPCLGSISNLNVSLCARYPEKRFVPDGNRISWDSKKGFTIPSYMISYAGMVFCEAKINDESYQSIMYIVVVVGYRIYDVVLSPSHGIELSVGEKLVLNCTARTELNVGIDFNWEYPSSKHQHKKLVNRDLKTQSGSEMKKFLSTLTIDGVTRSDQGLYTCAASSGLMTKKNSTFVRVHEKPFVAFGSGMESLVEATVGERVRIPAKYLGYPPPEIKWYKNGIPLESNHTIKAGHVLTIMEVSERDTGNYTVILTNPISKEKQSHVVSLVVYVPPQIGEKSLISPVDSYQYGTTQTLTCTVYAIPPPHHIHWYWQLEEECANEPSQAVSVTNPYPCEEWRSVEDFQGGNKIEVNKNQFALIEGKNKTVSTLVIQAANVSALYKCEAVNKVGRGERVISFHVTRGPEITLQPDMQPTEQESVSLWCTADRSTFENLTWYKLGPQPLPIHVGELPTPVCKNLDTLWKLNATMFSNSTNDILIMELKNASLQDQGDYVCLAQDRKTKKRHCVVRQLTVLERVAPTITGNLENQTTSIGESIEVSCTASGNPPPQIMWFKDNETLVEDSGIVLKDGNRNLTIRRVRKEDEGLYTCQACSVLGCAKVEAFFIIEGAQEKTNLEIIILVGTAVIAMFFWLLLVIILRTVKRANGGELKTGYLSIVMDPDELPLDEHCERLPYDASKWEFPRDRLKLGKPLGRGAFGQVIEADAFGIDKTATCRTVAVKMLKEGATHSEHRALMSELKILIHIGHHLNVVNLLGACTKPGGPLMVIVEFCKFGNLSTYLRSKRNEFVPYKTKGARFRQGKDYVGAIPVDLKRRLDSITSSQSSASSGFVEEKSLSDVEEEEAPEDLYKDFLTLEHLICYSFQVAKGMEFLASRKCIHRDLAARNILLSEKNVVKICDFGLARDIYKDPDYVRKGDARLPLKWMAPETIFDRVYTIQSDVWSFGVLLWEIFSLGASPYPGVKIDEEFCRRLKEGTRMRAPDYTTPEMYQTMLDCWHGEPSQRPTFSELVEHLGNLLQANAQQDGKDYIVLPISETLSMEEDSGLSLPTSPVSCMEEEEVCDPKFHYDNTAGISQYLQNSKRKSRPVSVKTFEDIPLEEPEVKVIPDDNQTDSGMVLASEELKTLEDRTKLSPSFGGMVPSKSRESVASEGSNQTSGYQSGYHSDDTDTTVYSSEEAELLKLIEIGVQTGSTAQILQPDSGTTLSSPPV
In a further assay the target is ALK (Homo sapiens, UniProt Q9UM73). Briefly: Kinase selectivity test, ALK. Type of assay: biochemical. The following applies: 1 μmol/L.
The target of a further assay is ABL (Homo sapiens, UniProt P00519). Briefly: Kinase selectivity test, ABL. The format is biochemical. To be noted: 10 nmol/L.
Chain of ABL (P00519 whole entry): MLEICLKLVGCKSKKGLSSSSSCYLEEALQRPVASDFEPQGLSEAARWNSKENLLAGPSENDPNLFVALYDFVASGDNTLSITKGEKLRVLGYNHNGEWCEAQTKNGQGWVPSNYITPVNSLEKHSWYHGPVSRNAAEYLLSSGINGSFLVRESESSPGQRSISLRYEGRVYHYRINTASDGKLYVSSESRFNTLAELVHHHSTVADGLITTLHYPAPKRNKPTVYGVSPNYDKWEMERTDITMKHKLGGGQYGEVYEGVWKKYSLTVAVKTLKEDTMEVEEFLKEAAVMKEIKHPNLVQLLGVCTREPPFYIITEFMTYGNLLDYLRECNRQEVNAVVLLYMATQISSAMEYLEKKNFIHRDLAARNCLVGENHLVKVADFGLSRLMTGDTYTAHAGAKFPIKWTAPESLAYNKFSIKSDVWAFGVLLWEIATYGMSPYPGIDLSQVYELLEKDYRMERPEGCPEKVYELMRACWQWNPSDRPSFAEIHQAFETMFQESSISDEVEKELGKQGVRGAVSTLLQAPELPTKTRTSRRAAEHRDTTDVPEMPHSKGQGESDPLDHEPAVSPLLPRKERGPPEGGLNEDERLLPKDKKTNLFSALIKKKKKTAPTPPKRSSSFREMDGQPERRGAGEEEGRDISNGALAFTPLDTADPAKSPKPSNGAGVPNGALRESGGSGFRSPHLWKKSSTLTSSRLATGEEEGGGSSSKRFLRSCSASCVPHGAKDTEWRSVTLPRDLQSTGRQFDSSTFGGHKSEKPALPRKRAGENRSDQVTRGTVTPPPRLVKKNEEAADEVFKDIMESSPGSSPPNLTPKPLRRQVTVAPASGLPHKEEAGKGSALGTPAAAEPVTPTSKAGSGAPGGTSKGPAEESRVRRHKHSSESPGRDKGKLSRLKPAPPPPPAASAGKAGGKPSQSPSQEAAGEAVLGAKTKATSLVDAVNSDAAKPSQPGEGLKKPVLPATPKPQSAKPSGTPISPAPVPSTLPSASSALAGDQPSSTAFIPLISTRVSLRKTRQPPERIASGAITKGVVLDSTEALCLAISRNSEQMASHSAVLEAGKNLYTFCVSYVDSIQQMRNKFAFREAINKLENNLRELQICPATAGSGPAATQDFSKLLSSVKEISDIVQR
Another assay has as its target VEGFR-1 (Homo sapiens, UniProt P17948). The experiment in a line: Kinase selectivity test, VEGFR-1. Type of assay: biochemical. The following applies: 10 nmol/L.
In the next assay the test system is PDGFR. The experiment in a line: Kinase selectivity test, PDGFR. The format is biochemical. The following applies: 10 nmol/L.
The target of a further assay is EPH-A2 (Homo sapiens, UniProt P29317). Briefly: Kinase selectivity test, EPH-A2. Type of assay: biochemical. The following applies: 10 nmol/L.
The target of another assay is T3, AXL (Homo sapiens, UniProt P30530).
T3 sequence (P30530 26-894): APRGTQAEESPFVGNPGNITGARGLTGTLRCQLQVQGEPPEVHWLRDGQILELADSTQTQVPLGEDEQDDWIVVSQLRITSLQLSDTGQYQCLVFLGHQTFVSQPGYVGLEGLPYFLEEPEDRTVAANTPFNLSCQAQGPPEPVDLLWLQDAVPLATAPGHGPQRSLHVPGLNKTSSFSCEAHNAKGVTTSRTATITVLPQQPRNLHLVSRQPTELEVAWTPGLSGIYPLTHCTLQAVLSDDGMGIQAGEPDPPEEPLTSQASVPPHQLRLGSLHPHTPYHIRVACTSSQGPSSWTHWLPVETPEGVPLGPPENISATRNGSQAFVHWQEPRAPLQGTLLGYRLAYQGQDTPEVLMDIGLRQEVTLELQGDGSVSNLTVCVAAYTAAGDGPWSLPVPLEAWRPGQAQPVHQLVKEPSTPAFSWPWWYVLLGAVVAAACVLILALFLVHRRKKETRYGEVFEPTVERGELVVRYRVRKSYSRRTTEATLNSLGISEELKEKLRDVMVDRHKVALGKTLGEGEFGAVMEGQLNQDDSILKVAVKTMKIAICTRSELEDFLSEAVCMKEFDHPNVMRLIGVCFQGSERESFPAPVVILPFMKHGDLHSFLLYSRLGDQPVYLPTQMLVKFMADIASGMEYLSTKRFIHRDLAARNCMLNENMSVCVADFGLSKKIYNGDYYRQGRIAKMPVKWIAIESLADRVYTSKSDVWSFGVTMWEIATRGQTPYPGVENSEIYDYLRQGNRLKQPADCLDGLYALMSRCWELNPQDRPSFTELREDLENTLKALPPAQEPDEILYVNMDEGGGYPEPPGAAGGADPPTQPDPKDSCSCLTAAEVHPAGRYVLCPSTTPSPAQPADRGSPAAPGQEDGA
The experiment in a line: Kinase selectivity test, AXL. To be noted: 10 nmol/L. Type of assay: biochemical.

The next assay concerns the target FGFR-1 (Homo sapiens, UniProt P11362). The experiment in a line: Kinase selectivity test, FGFR-1. Type of assay: biochemical. To be noted: 10 nmol/L.
The target in another assay is ErbB4 (Homo sapiens, UniProt Q15303). Briefly: Kinase selectivity test, ErbB4. The format is biochemical. To be noted: 10 nmol/L.
A further assay concerns the target c-Src (Homo sapiens, UniProt P12931). Briefly: Kinase selectivity test, c-Src. The format is biochemical. To be noted: 10 nmol/L.

Chain of c-Src (P12931 whole entry): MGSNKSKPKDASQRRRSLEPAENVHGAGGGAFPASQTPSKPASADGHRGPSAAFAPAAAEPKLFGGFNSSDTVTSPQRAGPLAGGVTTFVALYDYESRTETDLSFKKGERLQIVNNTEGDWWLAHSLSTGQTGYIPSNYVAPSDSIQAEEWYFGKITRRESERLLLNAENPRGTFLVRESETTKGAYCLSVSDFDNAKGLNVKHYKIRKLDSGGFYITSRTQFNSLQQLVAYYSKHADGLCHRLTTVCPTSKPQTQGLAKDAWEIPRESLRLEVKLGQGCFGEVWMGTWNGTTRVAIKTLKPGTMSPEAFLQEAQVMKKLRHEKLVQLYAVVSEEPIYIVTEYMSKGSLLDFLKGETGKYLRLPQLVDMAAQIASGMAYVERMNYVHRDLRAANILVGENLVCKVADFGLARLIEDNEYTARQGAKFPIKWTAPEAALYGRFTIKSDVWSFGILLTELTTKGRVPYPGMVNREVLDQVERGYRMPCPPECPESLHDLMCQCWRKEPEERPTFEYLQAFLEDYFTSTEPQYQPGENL

As to `COC(=O)c1ccc2c(c1)NC(=O)/C2=C(\Nc1ccc(N(C)C(=O)CN2CCN(C)CC2)cc1)c1ccccc1` [nintedanib], the “weight of mice at the end of the treatment” value in [1] (60 mg/kg once daily) is given as 24.54 ± 2.09 g. Besides, the weight recovery ratio in assay [1] (BLM mice, 60 mg/kg) is 12.93%. The compound also yielded a Masson score in assay [1] (BLM mice, 60 mg/kg, vehicle 2.67 ± 0.57, scale 1–4) of 1.89 ± 0.55.
Turning to `Cc1ccc(C(=O)Nc2cccc(C(F)(F)F)c2)cc1-c1ccc2nc(Nc3cnn(C4CC4)c3)ncc2c1` [Compound 24, 3-(2-((1-Cyclopropyl-1H-pyrazol-4-yl)amino)quinazolin-6-yl)-4-methyl-N-(3-(trifluoromethyl)phenyl)benzamide], the concentration for half-maximal inhibition (IC50) against DDR2 amounted to 2.8 ± 0.5 nM; against DDR1, 13.8 nM. Besides, the “inhibition of DDR2 phosphorylation” value in [2] is “high inhibitory activity”.
As for `Cc1ccc(C(=O)Nc2cccc(C(F)(F)F)c2)cc1-c1ccc2nc(Nc3cnn(C)c3)ncc2c1` [Compound 22, 4-Methyl-3-(2-((1-methyl-1H-pyrazol-4-yl)amino)quinazolin-6-yl)-N-(3-(trifluoromethyl)phenyl)benzamide], on DDR1, the IC50 stood at 8.13 nM. Besides, the inhibition at 0.01 µM at RET (read-out: RET inhibition @10 nmol/L) is more than 50%. For the same compound, the inhibition at 0.1 µM on RET (read-out: RET inhibition @100 nmol/L) came out at 97.2%; on Flt-3, 80.3%. The KDR inhibition ratio result on KDR was “over 50%”. For the same compound, the “inhibition ratio on ALK” value at ALK is given as 18.5%. Besides, the ABL inhibition ratio result at ABL is “over 50%”. Moreover, the VEGFR-1 inhibition ratio result at VEGFR-1 is “over 50%”. Also, the PDGFR inhibition ratio entry in the assay with PDGFR is “over 50%”. For the same compound, the EPH-A2 inhibition ratio entry at EPH-A2 is “over 50%”. Also, the AXL inhibition ratio result at AXL is given as “over 50%”. Further, the FGFR-1 inhibition ratio result at FGFR-1 was “over 50%”. Moreover, the ErbB4 inhibition ratio entry on ErbB4 is listed as “over 50%”. Besides, the c-Src inhibition ratio entry at c-Src is “over 50%”. Moreover, in assay [2], the “inhibition of DDR2 phosphorylation” value is on record as “high inhibitory activity”.
`O=C(Nc1cccc(C(F)(F)F)c1)c1ccc(C2CC2)c(-c2ccc3nc(Nc4cnn(C5CC5)c4)ncc3c2)c1` [Compound 36, 4-Cyclopropyl-3-(2-((1-cyclopropyl-1H-pyrazol-4-yl)amino)quinazolin-6-yl)-N-(3-(trifluoromethyl)phenyl)benzamide] gave an IC50 against DDR1 of 16 nM. For the same compound, the inhibition at 0.1 µM at Flt-3 was determined as 0%; on KDR (read-out: KDR inhibition @100 nmol/L), 100%. Also, the KDR inhibition ratio entry on KDR was “over 50%”. For the same compound, the ABL inhibition ratio entry on ABL is listed as “over 50%”. Also, the “inhibition of DDR2 phosphorylation” value in assay [2] is given as “high inhibitory activity”.
